Data set [1] deals with 5-hydroxytryptamine receptor 2B (Homo sapiens, UniProt P41595). The data set can be described thus: Binding affinity for human 5-hydroxytryptamine 2B receptor expressed in HEK 293 cells using [3H]5-HT. Type of data set: cell-based, HEK293.
In data set [2] the target is 5-hydroxytryptamine receptor 2A (Homo sapiens, UniProt P28223). The data set can be described thus: Binding affinity for human 5-hydroxytryptamine 2A receptor expressed in HEK 293 cells using [3H]ketanserin. Type of data set: cell-based, HEK293.
Sequence of 5-hydroxytryptamine receptor 2A (P28223 whole entry): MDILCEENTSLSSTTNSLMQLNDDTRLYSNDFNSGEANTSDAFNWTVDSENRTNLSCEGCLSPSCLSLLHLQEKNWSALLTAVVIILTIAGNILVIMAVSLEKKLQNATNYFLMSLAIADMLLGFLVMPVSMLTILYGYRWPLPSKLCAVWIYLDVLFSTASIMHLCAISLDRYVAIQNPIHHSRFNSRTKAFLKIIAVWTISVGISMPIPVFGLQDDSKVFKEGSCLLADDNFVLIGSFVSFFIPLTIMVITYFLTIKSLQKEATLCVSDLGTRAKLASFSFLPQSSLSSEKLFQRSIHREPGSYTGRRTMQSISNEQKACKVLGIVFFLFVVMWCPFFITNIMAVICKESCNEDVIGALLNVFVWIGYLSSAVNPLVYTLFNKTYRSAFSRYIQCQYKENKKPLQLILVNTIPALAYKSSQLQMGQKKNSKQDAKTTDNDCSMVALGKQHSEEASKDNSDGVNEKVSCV
For data set [3], the target named is T1, 5-hydroxytryptamine receptor 2C (Homo sapiens, UniProt P28335).
T1 sequence (P28335 whole entry): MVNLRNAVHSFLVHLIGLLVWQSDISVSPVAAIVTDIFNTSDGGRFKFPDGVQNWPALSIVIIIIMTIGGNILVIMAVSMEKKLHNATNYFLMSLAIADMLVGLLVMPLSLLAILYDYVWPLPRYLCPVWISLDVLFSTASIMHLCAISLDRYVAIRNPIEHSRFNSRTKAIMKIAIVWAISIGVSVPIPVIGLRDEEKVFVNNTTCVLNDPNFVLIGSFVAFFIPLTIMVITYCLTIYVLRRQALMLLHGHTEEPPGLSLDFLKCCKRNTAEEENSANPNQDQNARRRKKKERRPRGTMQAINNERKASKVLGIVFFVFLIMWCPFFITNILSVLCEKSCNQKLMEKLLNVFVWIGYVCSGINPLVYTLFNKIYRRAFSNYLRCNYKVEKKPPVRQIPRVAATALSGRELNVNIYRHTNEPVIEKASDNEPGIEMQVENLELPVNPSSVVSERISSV
The data set can be described thus: Binding affinity for human 5-hydroxytryptamine 2C receptor expressed in HEK 293 cells using [3H]mesulergine. Type of data set: cell-based, HEK293.

Data set [4] can be described thus: In vivo clearance in rat was determined. Type of data set: ADME, organism-based.
The subject of data set [5] is Rattus norvegicus. As to the kind of experiment: Percentage reversal at 10 mg/kg po of mCPP (7 mg/kg i.p.) induced hypolocomotion. Type of data set: functional. The method in brief: (§1)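 Rats were given the test compound orally at 10 mg/kg. mCPP, a 5-HT2C agonist, was given at 7 mg/kg ip 20 min before testing to induce hypolocomotion. The read-out was the percentage reversal of mCPP-induced hypolocomotion.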

Data set [6] relates to Rattus norvegicus. The data set can be described thus: Dose of compound required to reverse mCPP (7 mg/kg i.p.) induced hypolocomotion by 50%. Type of data set: functional. A digest of the protocol: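 In rats, hypolocomotion was induced with the 5-HT2C agonist mCPP at 7 mg/kg ip, given 30 min pretest. The value is the compound dose that reversed the mCPP-induced hypolocomotion by 50%.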

Data set [7] concerns Rattus norvegicus. As to the kind of experiment: Percentage reversal at 10 mg/kg po of mCPP (7 mg/kg i.p.) induced hypolocomotion; IA = in active. Type of data set: functional, organism-based. Also noted: dose 10 mg/kg. The method in brief: as §1
The subject of data set [8] is Rattus norvegicus. The data set can be described thus: Percentage reversal at 10 mg/kg po of mCPP (7 mg/kg i.p.) induced hypolocomotion; in active. More on the design: dose 10 mg/kg. Type of data set: functional, organism-based. A digest of the protocol: as §1

Calls of active or inactive are those of the source. The calls are words filed in the database; no cut-off is given here.

Sequence of 5-hydroxytryptamine receptor 2B (P41595 whole entry): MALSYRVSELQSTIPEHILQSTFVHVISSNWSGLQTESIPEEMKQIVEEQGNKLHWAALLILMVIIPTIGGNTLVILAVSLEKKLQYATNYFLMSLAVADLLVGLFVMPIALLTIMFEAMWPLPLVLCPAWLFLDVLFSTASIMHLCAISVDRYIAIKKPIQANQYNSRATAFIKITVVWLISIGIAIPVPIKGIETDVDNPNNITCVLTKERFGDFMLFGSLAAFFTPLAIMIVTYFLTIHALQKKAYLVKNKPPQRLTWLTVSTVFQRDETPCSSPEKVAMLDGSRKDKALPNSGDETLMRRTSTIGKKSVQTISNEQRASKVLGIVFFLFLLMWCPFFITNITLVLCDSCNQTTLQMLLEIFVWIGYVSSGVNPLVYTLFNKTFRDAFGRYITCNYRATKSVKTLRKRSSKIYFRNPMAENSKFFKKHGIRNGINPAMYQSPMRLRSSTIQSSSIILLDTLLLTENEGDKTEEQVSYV

Take `COc1ccc(-n2ccn(-c3cc(F)cc(F)c3)c2=O)cc1OCCN1CCCCC1`: the Ki is over 7940 nM in data set [1], over 10000 nM in data set [2] and 7.94 nM in data set [3].
With `O=C1N(c2ccc(OCc3ccccn3)nc2)CCN1c1ccc(Cl)c(Cl)c1`, the values for the Ki in data set [1], in data set [2] and in data set [3] were over 6310 nM, over 10000 nM and 398 nM, respectively.
`COc1ccc(N2CCN(c3cccc(F)c3)C2=O)cc1OCCN1CCCCC1`: the clearance in data set [4] is over 120 mL/min/kg. Moreover, the Ki was 501 nM in data set [1], 2000 nM in data set [2] and 1.58 nM in data set [3]. In the data set with Rattus norvegicus [5], the Reversal was determined as 7%.
Compound `Cc1cc2c(cc1C(F)(F)F)N(C(=O)Nc1ccc(OCc3ccccn3)nc1)CC2` had an ID50 in the data set with Rattus norvegicus [6] of 1 mg/kg.
On to `COc1ccc(N2CCN(c3ccc(Cl)c(Cl)c3)C2=O)cc1OCCN1CCOCC1`, for which the Ki in data set [1] was 316 nM; in data set [2], over 5010 nM; in data set [3] it was 3.16 nM. For the same compound, the Reversal in the data set on Rattus norvegicus [5] is 7%.
For `Cc1cc2c(cc1C(F)(F)F)N(C(=O)Nc1ccc(Oc3cccnc3C)nc1)CC2` [SB-243213], the ID50 in the data set on Rattus norvegicus [6] came to 0.7 mg/kg.
In the case of `COc1ccc(N2CCN(c3cccc(Cl)c3Cl)C2=O)cc1OCCN1CCCCC1`, the Reversal result with Rattus norvegicus [7] is “inactive”. Besides, the Ki was 1260 nM in data set [1], 1580 nM in data set [2] and 10 nM in data set [3].
In data set [4], `COc1ccc(N2CCN(c3cccc(F)c3)C2=O)cc1OCCN1CCOCC1` had a clearance of over 120 mL/min/kg. Also, the Ki in data set [1] is 794 nM; in data set [2] it was over 6310 nM; in data set [3], 12.6 nM. Besides, the Reversal with Rattus norvegicus [5] is reported as 10%.
For `COc1ccc(N2CCN(c3ccccc3Cl)C2=O)cc1OCCN1CCCCC1`, the Ki was over 7940 nM in data set [1], 3980 nM in data set [2] and 31.6 nM in data set [3].
For the compound `COc1ccc(N2CCN(c3cccc(F)c3)C2=O)cc1OCCO`, the Ki in data set [1] was 1260 nM; in data set [2] it was over 10000 nM; in data set [3], 1260 nM.
With `COc1ccc(N2CCN(c3ccccc3)C2=O)cc1OCCN1CCCCC1`, the Ki is 1260 nM in data set [1], 2510 nM in data set [2] and 1.26 nM in data set [3]. Besides, the Reversal result in the data set on Rattus norvegicus [8] was “inactive”.
Regarding `COc1ccc(N2CCN(c3ccc(C)c(C(F)(F)F)c3)C2=O)cc1OCCN1CCOCC1`, the results for the Ki in data set [1], in data set [2] and in data set [3] were 126 nM, 3160 nM and 7.94 nM, respectively. The Reversal result in the data set with Rattus norvegicus [8] is “inactive”.
In the case of `COc1ccc(N2CCN(c3ccc(Cl)c(Cl)c3)C2=O)cc1OCCN1CCCCC1`, the clearance in data set [4] turned out to be 45 mL/min/kg. The inhibition constant (Ki) in data set [1] is 316 nM; in data set [2], 631 nM; in data set [3] it was 0.794 nM. In the data set with Rattus norvegicus [5], the Reversal is 75%.
With `O=C1N(c2ccc(OCCN3CCCCC3)nc2)CCN1c1ccc(Cl)c(Cl)c1`, the Ki in data set [1] is 158 nM; in data set [2], 1000 nM; in data set [3], 25.1 nM.
As to `COc1ccc(N2CCN(c3ccc(C)c(C(F)(F)F)c3)C2=O)cc1OCCN1CCCCC1`, the figures for the Ki in data set [1], in data set [2] and in data set [3] were 79.4 nM, 398 nM and 2 nM, respectively. For the same compound, the Reversal entry in the data set on Rattus norvegicus [8] was “inactive”.
Consider `COc1ccc(N2CCN(c3cccc(F)c3)C2=O)cc1OCCN(C)C`, for which the Ki in data set [1] is 1580 nM; in data set [2], 2510 nM; in data set [3], 3.98 nM. Besides, the Reversal with Rattus norvegicus [5] worked out at 40%.
For the compound `COc1ccc(-n2ccn(-c3cccc(F)c3)c2=O)cc1OCCN1CCCCC1`, the Ki in data set [1] is 2000 nM; in data set [2], over 1000 nM; in data set [3], 6.31 nM. Also, the Reversal result in the data set with Rattus norvegicus [8] was “inactive”.
Regarding `COc1ccc(N2CCN(c3ccc(Cl)c(Cl)c3)C2=O)cc1OCCN(C)C`, the Reversal result with Rattus norvegicus [8] is “inactive”. Further, the Ki in data set [2] is 501 nM; in data set [3], 1.26 nM.
As to `COc1ccc(N2CCN(c3cc(F)cc(F)c3)C2=O)cc1OCCN1CCCCC1`, the Ki in data set [1] is over 5010 nM; in data set [2] it was over 10000 nM; in data set [3], 1 nM. Besides, the Reversal with Rattus norvegicus [5] was 40%.
For `COc1cc2c(cc1OCCN1CCCCC1)N(C(=O)/C=C/c1ccccc1Cl)CC2` the same measures were 126 nM, 398 nM, 0.631 nM and 71%.
In turn, `Cc1cc2c(cc1Cl)N(C(=O)Nc1ccc(Oc3cccnc3C)nc1)CC2` [SB-242084] yielded an ID50 with Rattus norvegicus [6] of 2 mg/kg.
For the compound `COc1ccc(N2CC(=O)N(c3cccc(F)c3)C2=O)cc1OCCN1CCCCC1`, the Ki was over 6310 nM in data set [1], over 10000 nM in data set [2] and 50.1 nM in data set [3].

Usually Ki stands for the equilibrium dissociation constant of an inhibitor or competing ligand from its target. Lower therefore signals higher affinity. Usually clearance stands for the volume of plasma or blood freed of the substance per unit of time. The low end stands for inefficient removal, the high end for efficient removal.

These data come from ChEMBL document CHEMBL1143636, “A series of bisaryl imidazolidin-2-ones has shown to be selective and orally active 5-HT2C receptor antagonists” (Bioorg Med Chem Lett, 2005).
